The source of these data is ChEMBL document CHEMBL4480410, “Targeting the MKK7-JNK (Mitogen-Activated Protein Kinase Kinase 7-c-Jun N-Terminal Kinase) Pathway with Covalent Inhibitors” (J Med Chem, 2019).

Data set [1] is described as follows: Stability in human plasma assessed as compound remaining at 5 uM after 1 hr by LC/MS analysis. In kind it is ADME, cell-free. The conditions noted are these: read-out: Stability. The gist of the method: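 Compound at 5 µM incubated 1 h at 37 °C in human or mouse plasma; percentage remaining quantified by LC/MS.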
Data set [2] can be described thus: Kinetic solubility of the compound in Hepes buffer at pH 7.4 after 90 mins. In kind it is physicochemical. The conditions noted are these: read-out: Kinetic_solubility. The gist of the method:
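Compound diluted from 10 mM DMSO stock to 500 µM final in 50 mM Hepes, pH 7.4, shaken 90 min at room temperature. Filtered through 0.2 µm PVDF, then OD scanned 250–500 nm in 10 nm steps. Solubility taken from AUC, normalized to a dilution in acetonitrile.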

Data set [3] is described as follows: Apparent permeability across basolateral to apical side in human Caco2 cells at 5 uM after 2 hrs by transwell membrane based assay. The class given is ADME, cell-based, Caco-2. The conditions noted are these: caco-2, 2 h, 5 µM. Summed up:
(§1)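 10 mM DMSO stock diluted to 5 µM final in HBSS pH 7.4; 2 h at 37 °C, 5% CO2 on Caco-2 monolayers grown 21 days on transwell membranes.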

Data set [4] in a line: Apparent permeability across apical to basolateral side in MDCK2-MDR1 cells at 10 uM after 2 hrs by transwell membrane based assay. In kind it is ADME, cell-based, Canis lupus familiaris. The following applies: dog, MDCK-MDR1. Summed up:
(§2)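 Compound at 10 µM in HBSS added to apical or basolateral side of MDCKII-MDR1 monolayer, 2 h at 37 °C. Both sides quantified by LC-MS/MS; Papp A–B or B–A from receiver concentration and volume, time, membrane area and initial donor concentration.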

The nature of data set [5]: Protein binding in human plasma at 5 uM after 6 hrs by LC/MS analysis. The class given is ADME, cell-free. The following applies: read-out: PPB (converted). The gist of the method:
(§3)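 Equilibrium dialysis of plasma with compound at 5 µM, 6 h at 37 °C; final compound concentrations determined by LC/MS to give percent bound.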

Data set [6] is described as follows: Inhibition of N-terminal His-tagged MKK7 beta1 S273D/T275D double mutant (unknown origin) expressed in insect cells using JNK1 K55M mutant as substrate by ADP-Glo assay. Also on record: species or system Homo sapiens. The gist of the method:
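ADP-Glo luminescence run per supplier protocol. Kinase: MKK7 beta1 (aa 1-462, TEV-cleavable N-terminal His6 tag, S273D/T275D) expressed in Sf9 insect cells, used at 20 nM. Substrate: JNK1 K55M at 5 µM. Compound dispensed acoustically; read on plate reader.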
For orientation: ADP-Glo turns the ADP formed in a reaction into a luminescent signal.

Data set [7] in a line: Apparent permeability across basolateral to apical side in MDCK2-MDR1 cells at 10 uM after 2 hrs by transwell membrane based assay. In kind it is ADME, cell-based, Canis lupus familiaris. The following applies: dog, MDCK-MDR1. The gist of the method: as §2
The target of data set [8] is T1, Dual specificity mitogen-activated protein kinase kinase 7 (Homo sapiens) (UniProt O14733).
T1 sequence (whole entry): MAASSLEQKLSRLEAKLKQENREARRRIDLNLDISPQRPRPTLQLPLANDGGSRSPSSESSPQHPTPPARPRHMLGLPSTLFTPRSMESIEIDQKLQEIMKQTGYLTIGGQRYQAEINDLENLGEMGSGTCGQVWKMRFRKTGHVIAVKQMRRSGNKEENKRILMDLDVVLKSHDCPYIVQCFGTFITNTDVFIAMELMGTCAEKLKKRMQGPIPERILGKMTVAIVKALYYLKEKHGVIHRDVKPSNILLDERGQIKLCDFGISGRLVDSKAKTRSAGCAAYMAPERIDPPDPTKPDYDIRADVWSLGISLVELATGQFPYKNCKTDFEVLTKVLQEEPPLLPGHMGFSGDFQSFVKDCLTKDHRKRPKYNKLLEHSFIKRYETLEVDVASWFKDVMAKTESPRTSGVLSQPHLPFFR
Briefly: Covalent binding affinity to MKK7 (unknown origin) assessed as formation of covalent bond with Cys218 residues by MS/MS analysis. The gist of the method:
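Protein at 1 mg/mL incubated with 2-fold molar excess of compound, 30 min on ice, then denatured and run on 15% SDS gel. Band excised, reduced with 50 mM DTT (1 h, 37 °C), alkylated with 55 mM iodoacetamide (1 h, 20 °C), digested with 0.1 mg/mL trypsin 20 h at 30 °C, acidified with TFA. Analysed by ion-trap MS/MS.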

Data set [9] in a line: Apparent permeability across apical to basolateral side in human Caco2 cells at 5 uM after 2 hrs by transwell membrane based assay. In kind it is ADME, cell-based. The following applies: Caco-2. The gist of the method:
as §1
A general note: Caco-2 cells form a polarised layer with tight junctions and transporters.

The nature of data set [10]: Permeability of the compound assessed as drug flux at 500 uM after 16 hrs by PAMPA. In kind it is ADME. Summed up:
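10 mM DMSO stock diluted to 500 µM final in 50 mM Hepes pH 7.4 on membrane coated with 10% dioleoylphosphatidylcholine, 0.5% cholesterol in dodecane; 16 h room temperature, wet chamber.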
(PAMPA measures passive passage across an artificial lipid membrane.)

Data set [11] is described as follows: Protein binding in mouse plasma at 5 uM after 6 hrs by LC/MS analysis. In kind it is ADME, cell-free. The following applies: read-out: PPB (converted). Summed up: as §3
Data set [12] deals with T2, Dual specificity mitogen-activated protein kinase kinase 7 (Mus musculus) (UniProt Q8CE90).
T2 sequence (whole entry): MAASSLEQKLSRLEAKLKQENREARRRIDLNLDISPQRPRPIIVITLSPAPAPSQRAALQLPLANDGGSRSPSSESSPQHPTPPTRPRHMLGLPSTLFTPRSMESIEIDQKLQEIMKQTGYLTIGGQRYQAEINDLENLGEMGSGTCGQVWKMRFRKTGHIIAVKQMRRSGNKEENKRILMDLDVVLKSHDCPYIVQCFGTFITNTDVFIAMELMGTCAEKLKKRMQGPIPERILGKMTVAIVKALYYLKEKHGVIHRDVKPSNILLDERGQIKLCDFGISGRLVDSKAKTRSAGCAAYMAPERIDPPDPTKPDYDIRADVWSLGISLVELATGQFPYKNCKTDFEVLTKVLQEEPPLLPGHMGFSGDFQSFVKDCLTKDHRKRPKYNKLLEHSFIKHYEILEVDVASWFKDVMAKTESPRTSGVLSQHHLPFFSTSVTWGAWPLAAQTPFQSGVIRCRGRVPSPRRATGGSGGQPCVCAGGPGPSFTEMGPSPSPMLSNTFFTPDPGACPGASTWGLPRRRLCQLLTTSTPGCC
Briefly: Inhibition of MKK7 in mouse DRG cells assessed as reduction in cJUN phosphorylation at 1 uM after 2 hrs by Western blot analysis. In kind it is cell-based. Summed up:
(§4)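 Dissociated DRG neurons plated on laminin for 3 h, medium replaced, compound added for a further 2 h. Neurons lysed in RIPA buffer with phosphatase inhibitors. Western blots probed for phospho-cJun, cJun, phospho-JNK and JNK.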

The target of data set [13] is T2, Dual specificity mitogen-activated protein kinase kinase 7 (Mus musculus). As to the kind of experiment: Inhibition of MKK7 in mouse DRG cells assessed as reduction in JNK phosphorylation at 1 uM after 2 hrs by Western blot analysis. The class given is cell-based. Summed up: as §4
The target in data set [14] is Epidermal growth factor receptor (Homo sapiens, UniProt P00533). As to the kind of experiment: Inhibition of wild type EGFR (unknown origin) by HTRF assay.
Chain of Epidermal growth factor receptor (Homo sapiens, UniProt P00533) (P00533 whole entry): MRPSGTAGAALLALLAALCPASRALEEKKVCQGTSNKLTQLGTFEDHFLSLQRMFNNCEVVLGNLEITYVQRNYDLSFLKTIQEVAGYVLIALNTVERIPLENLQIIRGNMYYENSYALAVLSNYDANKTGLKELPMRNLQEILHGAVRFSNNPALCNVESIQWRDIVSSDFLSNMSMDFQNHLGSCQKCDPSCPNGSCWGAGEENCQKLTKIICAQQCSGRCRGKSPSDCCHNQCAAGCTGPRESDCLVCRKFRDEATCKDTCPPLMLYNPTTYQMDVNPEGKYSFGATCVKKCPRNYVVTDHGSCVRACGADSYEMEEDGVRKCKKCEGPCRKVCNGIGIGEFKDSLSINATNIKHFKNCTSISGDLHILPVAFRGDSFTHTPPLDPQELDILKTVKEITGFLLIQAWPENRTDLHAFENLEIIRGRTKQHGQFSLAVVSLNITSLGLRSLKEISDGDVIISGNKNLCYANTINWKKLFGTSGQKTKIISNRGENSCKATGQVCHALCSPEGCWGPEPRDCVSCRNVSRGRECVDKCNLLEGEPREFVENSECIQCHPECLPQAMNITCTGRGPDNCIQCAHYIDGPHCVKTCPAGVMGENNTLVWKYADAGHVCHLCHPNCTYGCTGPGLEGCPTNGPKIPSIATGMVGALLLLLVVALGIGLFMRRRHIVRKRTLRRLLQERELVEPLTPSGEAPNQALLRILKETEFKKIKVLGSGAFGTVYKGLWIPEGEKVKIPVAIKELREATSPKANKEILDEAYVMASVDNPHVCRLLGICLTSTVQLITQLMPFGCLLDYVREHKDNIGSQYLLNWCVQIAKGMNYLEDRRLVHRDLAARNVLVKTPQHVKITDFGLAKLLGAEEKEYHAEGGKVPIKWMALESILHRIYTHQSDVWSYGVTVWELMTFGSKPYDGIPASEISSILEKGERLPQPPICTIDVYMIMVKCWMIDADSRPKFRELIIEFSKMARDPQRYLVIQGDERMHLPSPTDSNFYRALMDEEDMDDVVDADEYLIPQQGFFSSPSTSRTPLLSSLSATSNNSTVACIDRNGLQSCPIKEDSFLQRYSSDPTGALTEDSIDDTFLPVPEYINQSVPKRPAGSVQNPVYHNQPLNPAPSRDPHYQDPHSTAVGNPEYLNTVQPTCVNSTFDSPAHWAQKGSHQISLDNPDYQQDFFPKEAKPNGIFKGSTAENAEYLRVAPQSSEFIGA
For data set [15], the target named is Epidermal growth factor receptor (Homo sapiens, UniProt P00533, L858R/T790M). As to the kind of experiment: Inhibition of EGFR L858R/T790M double mutant (unknown origin) by HTRF assay.
Chain of Epidermal growth factor receptor (Homo sapiens, UniProt P00533, L858R/T790M) (P00533 25-1210 T790M/L858R limits assumed): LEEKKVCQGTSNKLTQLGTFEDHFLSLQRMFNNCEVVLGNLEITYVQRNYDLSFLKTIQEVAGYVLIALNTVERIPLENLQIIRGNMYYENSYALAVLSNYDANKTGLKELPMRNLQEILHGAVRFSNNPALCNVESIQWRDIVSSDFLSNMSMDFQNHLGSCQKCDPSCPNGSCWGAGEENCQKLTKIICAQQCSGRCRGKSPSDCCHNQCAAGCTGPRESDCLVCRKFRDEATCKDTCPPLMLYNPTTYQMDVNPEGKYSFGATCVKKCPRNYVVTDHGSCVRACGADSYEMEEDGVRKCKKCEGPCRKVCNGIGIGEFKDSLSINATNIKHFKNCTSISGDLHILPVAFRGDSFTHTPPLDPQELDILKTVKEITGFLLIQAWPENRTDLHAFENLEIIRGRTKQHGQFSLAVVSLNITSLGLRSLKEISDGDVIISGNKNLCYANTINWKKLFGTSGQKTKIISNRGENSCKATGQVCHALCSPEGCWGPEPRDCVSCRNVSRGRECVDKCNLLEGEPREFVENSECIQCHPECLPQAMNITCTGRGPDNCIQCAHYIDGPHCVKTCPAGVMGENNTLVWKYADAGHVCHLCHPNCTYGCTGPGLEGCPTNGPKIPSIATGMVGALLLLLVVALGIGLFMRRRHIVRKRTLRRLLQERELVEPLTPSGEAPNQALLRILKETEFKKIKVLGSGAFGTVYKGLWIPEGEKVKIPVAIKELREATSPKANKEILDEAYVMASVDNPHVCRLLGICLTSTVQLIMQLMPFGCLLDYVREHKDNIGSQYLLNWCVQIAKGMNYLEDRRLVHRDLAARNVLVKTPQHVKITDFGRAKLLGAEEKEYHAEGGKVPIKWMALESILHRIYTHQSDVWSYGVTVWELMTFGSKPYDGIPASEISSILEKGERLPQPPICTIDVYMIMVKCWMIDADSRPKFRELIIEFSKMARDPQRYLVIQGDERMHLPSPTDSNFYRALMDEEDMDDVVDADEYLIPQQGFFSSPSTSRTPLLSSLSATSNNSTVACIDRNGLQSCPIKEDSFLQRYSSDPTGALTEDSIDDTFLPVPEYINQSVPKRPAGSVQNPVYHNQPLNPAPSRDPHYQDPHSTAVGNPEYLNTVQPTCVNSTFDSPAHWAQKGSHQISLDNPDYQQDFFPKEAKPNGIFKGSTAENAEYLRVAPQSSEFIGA

In brackets after ≈: the same amount, converted by molar mass. Activity calls are given as the source filed them. The calls are words filed in the database; no cut-off is given here.

The Papp is a coefficient for how fast a substance crosses the barrier. The term Papp A→B denotes how fast a substance crosses the layer from the apical side. By IC50 is commonly meant the midpoint of a concentration-inhibition curve. A lower IC50 goes with greater potency. A word on the Papp B→A: it is the apparent permeability from the basolateral to the apical side of a cell layer. In the case of `C=CC(=O)N1CCC[C@@H](n2nc(-c3ccc(Oc4ccccc4)cc3)c3c(N)ncnc32)C1` [IBRUTINIB], the remaining at 1 h, 5 µM in data set [1] is 79.7%. For the same molecule, the solubility kinetic at 1.5 h in data set [2] amounted to 36 µM (≈ 15.9 µg/mL). Moreover, in [3], the Papp is 0.9 ×10⁻⁶ cm/s. For the same molecule, the Papp A→B at 2 h, 10 µM in [4] amounted to 22 ×10⁻⁶ cm/s. The fraction unbound at 6 h, 5 µM was 0.024 in [5] and 0.011 in data set [11]. The molecule also yielded an IC50 in [6] of 78 nM. Also, in data set [7], the basolateral-to-apical permeability (Papp B→A) at 2 h, 10 µM came to 3 ×10⁻⁶ cm/s. Also, in data set [8], the outcome was Active. Moreover, the Papp A→B at 2 h, 5 µM in data set [9] was 40 ×10⁻⁶ cm/s. Besides, the permeability in data set [10] was determined as 38%.

`C#Cc1nn([C@@H]2CCCN(C(=O)C=C)C2)c2ncnc(N)c12`: inhibition in data set [6] was half-maximal at 40 nM (IC50). Further, in data set [8], the result was Active.

In [6], `C=CC(=O)N1CCC[C@@H](n2nc(-c3cn(C)c4ccccc34)c3c(N)ncnc32)C1` registered an IC50 of 302 nM.

For the molecule `CCC(=O)N1CCC[C@@H](n2nc(-c3cn(-c4ccc(C(C)=O)cc4)nn3)c3c(N)ncnc32)C1`, the inhibition entry in data set [12] and in data set [13] was “inactive” each time. In addition, the IC50 was 649 nM in [14], > 10000 nM in [6] and 677 nM in [15].

With `C=CC(=O)N1CCC[C@@H](n2nc(-c3cn(-c4cc(C(F)(F)F)cnc4C#N)nn3)c3c(N)ncnc32)C1`, the half-maximal inhibitory concentration (IC50) in [14] came out at 6 nM; in data set [6], 788 nM; in data set [15] it was 28 nM.

Regarding `C=CC(=O)N1CCC[C@@H](n2nc(-c3cn(Cc4nc5ccc(Cl)cn5c4Br)nn3)c3c(N)ncnc32)C1`, the results for the half-inhibitory concentration (IC50) in [14], in [6] and in data set [15] were 85 nM, 669 nM and 104 nM, respectively.
